From ChEMBL document CHEMBL5055631, “Antitumor properties of novel sesquiterpene lactone analogs as NFκB inhibitors that bind to the IKKβ ubiquitin-like domain (ULD)” (Eur J Med Chem, 2021)

How the values were obtained:
Type in all cases: functional
[1] = system: CCRF-CEM; assay: Anticancer activity against human CCRF-CEM cells assessed as cell growth inhibition incubated for 48 hrs by sulforhodamine B assay
[2] = system: RPMI-8226; assay: Anticancer activity against human RPMI-8226 cells assessed as cell growth inhibition incubated for 48 hrs by SRB method
[3] = system: SR; assay: Anticancer activity against human SR cells assessed as cell growth inhibition incubated for 48 hrs by SRB method
Outline: (§1)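 NCI-60 panel (DTP). Cells in RPMI 1640 with 5% FBS, 2 mM L-glutamine, seeded at 5,000–40,000 per well by doubling time and preincubated 24 h at 37 °C, 5% CO2. Time-zero plates TCA-fixed. DMSO stocks diluted in medium with gentamicin, tested at 100 μM, 10 μM, 1 μM, 0.1 μM and 10 nM for 48 h. Cells fixed with cold TCA, stained with SRB, absorbance read at 515 nm.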

[4] = system: A549; assay: Anticancer activity against human A549 cells assessed as cell growth inhibition incubated for 48 hrs by SRB method; outline: as §1
[5] = system: EKVX; assay: Anticancer activity against human EKVX cells assessed as cell growth inhibition incubated for 48 hrs by SRB method; outline: as §1
[6] = system: HOP-62; assay: Anticancer activity against human HOP-62 cells assessed as cell growth inhibition incubated for 48 hrs by SRB method; outline: as §1
[7] = system: MOLT-4; assay: Anticancer activity against human MOLT-4 assessed as cell growth inhibition incubated for 48 hrs by SRB method
[8] = system: K562; assay: Anticancer activity against human K562 cells assessed as cell growth inhibition incubated for 48 hrs by SRB method
[9] = system: HL-60(TB); assay: Anticancer activity against human HL-60(TB) cells assessed as cell growth inhibition incubated for 48 hrs by SRB method
[10] = system: NCI-H23; assay: Anticancer activity against human NCI-H23 cells assessed as cell growth inhibition incubated for 48 hrs by SRB method; outline: as §1
[11] = system: NCI-H460; assay: Anticancer activity against human NCI-H460 cells assessed as cell growth inhibition incubated for 48 hrs by SRB method; outline: as §1
[12] = system: COLO 205; assay: Anticancer activity against human COLO 205 cells assessed as cell growth inhibition incubated for 48 hrs by SRB method
[13] = system: HCC 2998; assay: Anticancer activity against human HCC 2998 cells assessed as cell growth inhibition incubated for 48 hrs by SRB method; outline: as §1
[14] = system: HCT-116; assay: Anticancer activity against human HCT-116 cells assessed as cell growth inhibition incubated for 48 hrs by SRB method; outline: as §1
[15] = system: HCT-15; assay: Anticancer activity against human HCT-15 cells assessed as cell growth inhibition incubated for 48 hrs by SRB method; outline: as §1
[16] = system: HT-29; assay: Anticancer activity against human HT29 cells assessed as cell growth inhibition incubated for 48 hrs by SRB method; outline: as §1
[17] = system: KM12; assay: Anticancer activity against human KM12 cells assessed as cell growth inhibition incubated for 48 hrs by SRB method; outline: as §1
[18] = system: SW-620; assay: Anticancer activity against human SW-620 cells assessed as cell growth inhibition incubated for 48 hrs by SRB method
[19] = system: SF-295; assay: Anticancer activity against human SF-295 cells assessed as cell growth inhibition incubated for 48 hrs by SRB method; outline: as §1
[20] = system: SF-539; assay: Anticancer activity against human SF-539 cells assessed as cell growth inhibition incubated for 48 hrs by SRB method
[21] = system: SNB-75; assay: Anticancer activity against human SNB-75 cells assessed as cell growth inhibition incubated for 48 hrs by SRB method
[22] = system: U-251; assay: Anticancer activity against human U-251 cells assessed as cell growth inhibition incubated for 48 hrs by SRB method
Outline: (§2)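 NCI-60 panel, SRB assay. Cells grown in RPMI 1640 with 5% FBS and 2 mM L-glutamine, seeded at 5,000–40,000 cells/well depending on doubling time, and preincubated 24 h at 37 °C with 5% CO2. Time-zero plates were TCA-fixed. Compounds came from DMSO stocks and were tested at 100 μM, 10 μM, 1 μM, 0.1 μM and 10 nM for 48 h. Cells were fixed with cold TCA and stained with 0.4% SRB, and the dye was solubilized in 10 mM Tris base with A515 read.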

[23] = system: LOX IMVI; assay: Anticancer activity against human LOX IMVI cells assessed as cell growth inhibition incubated for 48 hrs by SRB method
[24] = system: M14; assay: Anticancer activity against human M14 cells assessed as cell growth inhibition incubated for 48 hrs by SRB method; outline: as §1
[25] = system: MDA-MB-435; assay: Anticancer activity against human MDA-MB-435 cells assessed as cell growth inhibition incubated for 48 hrs by SRB method; outline: as §1
[26] = system: SK-MEL-28; assay: Anticancer activity against human SK-MEL-28 cells assessed as cell growth inhibition incubated for 48 hrs by SRB method; outline: as §1
[27] = system: UACC-257; assay: Anticancer activity against human UACC-257 assessed as cell growth inhibition incubated for 48 hrs by SRB method; outline: as §2
[28] = system: UACC-62; assay: Anticancer activity against human UACC-62 cells assessed as cell growth inhibition incubated for 48 hrs by SRB method; outline: as §2
[29] = system: OVCAR-8; assay: Anticancer activity against human OVCAR-8 cells assessed as cell growth inhibition incubated for 48 hrs by SRB method; outline: as §1
[30] = system: 786-0; assay: Anticancer activity against human 786-0 cells assessed as cell growth inhibition incubated for 48 hrs by SRB method; outline: as §1
[31] = system: A498; assay: Anticancer activity against human A498 cells assessed as cell growth inhibition incubated for 48 hrs by SRB method; outline: as §1
[32] = system: CAKI-1; assay: Anticancer activity against human CAKI-1 cells assessed as cell growth inhibition incubated for 48 hrs by SRB method; outline: as §1
[33] = system: RXF 393; assay: Anticancer activity against human RXF 393 cells assessed as cell growth inhibition incubated for 48 hrs by SRB method; outline: as §1
[34] = system: UO-31; assay: Anticancer activity against human UO-31 cells assessed as cell growth inhibition incubated for 48 hrs by SRB method
Outline: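 NCI-60 panel, SRB assay. Time-zero plates were TCA-fixed. Compounds came from DMSO stocks and were tested at 100 μM, 10 μM, 1 μM, 0.1 μM and 10 nM for 48 h. Cells were fixed with cold TCA and stained with 0.4% SRB, and the dye was solubilized in 10 mM Tris base with A515 read.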

[35] = system: PC-3; assay: Anticancer activity against human PC-3 cells assessed as cell growth inhibition incubated for 48 hrs by SRB method; outline: as §1
[36] = system: MCF7; assay: Anticancer activity against human MCF7 cells assessed as cell growth inhibition incubated for 48 hrs by SRB method; outline: as §1
[37] = system: MDA-MB-231; assay: Anticancer activity against human MDA-MB-231 cells assessed as cell growth inhibition incubated for 48 hrs by SRB method; outline: as §1
[38] = Anticancer activity against human HS 578T cells assessed as cell growth inhibition incubated for 48 hrs by SRB method
[39] = system: BT-549; assay: Anticancer activity against human BT-549 cells assessed as cell growth inhibition incubated for 48 hrs by SRB method; outline: as §1
[40] = system: T47D; assay: Anticancer activity against human T47D cells assessed as cell growth inhibition incubated for 48 hrs by SRB method; outline: as §1
[41] = system: MDA-MB-468; assay: Anticancer activity against human MDA-MB-468 cells assessed as cell growth inhibition incubated for 48 hrs by SRB method; outline: as §1

Compound `C=C1C(=O)O[C@H]2[C@H]1CC/C(COC(=O)NCc1ccc(OC)cc1)=C\CC[C@@]1(C)O[C@@H]21` has a GI50 [1] of 260 nM, a GI50 [2] of 260 nM and a GI50 [3] of 300 nM. It also gave a GI50 [4] of 2430 nM, a GI50 [5] of 1290 nM and a GI50 [6] of 4810 nM. For the same compound, the GI50 [7] was 280 nM, the GI50 [8] was 370 nM and the GI50 [9] was 260 nM. For the same compound, the GI50 [10] was 550 nM, the GI50 [11] was 2740 nM and the GI50 [12] was 240 nM. For the same compound, the GI50 [13] was 510 nM, the GI50 [14] was 190 nM and the GI50 [15] was 240 nM. For the same compound, the GI50 [16] was 260 nM, the GI50 [17] was 2350 nM and the GI50 [18] was 220 nM. The GI50 [19] was 10800 nM, the GI50 [20] was 320 nM and the GI50 [21] was 740 nM. It also gave a GI50 [22] of 960 nM, a GI50 [23] of 270 nM and a GI50 [24] of 190 nM. For the same compound, the GI50 [25] was 420 nM, the GI50 [26] was 1180 nM and the GI50 [27] was 1520 nM. For the same compound, the GI50 [28] was 2860 nM, the GI50 [29] was 490 nM and the GI50 [30] was 490 nM. The GI50 [31] was 1790 nM, the GI50 [32] was 720 nM and the GI50 [33] was 270 nM. The GI50 [34] was 190 nM, the GI50 [35] was 350 nM and the GI50 [36] was 1870 nM. The GI50 [37] was 370 nM, the GI50 [38] was 270 nM and the GI50 [39] was 620 nM. For the same compound, the GI50 [40] was 790 nM and the GI50 [41] was 240 nM.

`C=C1C(=O)O[C@H]2[C@H]1CC/C(COC(=O)NCc1ccccc1OC)=C\CC[C@@]1(C)O[C@@H]21` showed a GI50 [1] of 480 nM, a GI50 [2] of 1770 nM and a GI50 [3] of 670 nM. The GI50 [4] was 3070 nM, the GI50 [5] was 1980 nM and the GI50 [6] was 3690 nM. For the same compound, the GI50 [7] was 2530 nM, the GI50 [8] was 820 nM and the GI50 [9] was 1610 nM. The GI50 [10] was 1740 nM, the GI50 [11] was 3730 nM and the GI50 [12] was 1750 nM. It also gave a GI50 [13] of 1820 nM, a GI50 [14] of 540 nM and a GI50 [15] of 1040 nM. It also gave a GI50 [16] of 1220 nM, a GI50 [17] of 3530 nM and a GI50 [18] of 760 nM. It also gave a GI50 [19] of 5020 nM, a GI50 [20] of 1530 nM and a GI50 [21] of 2440 nM. It also gave a GI50 [22] of 2200 nM, a GI50 [23] of 1430 nM and a GI50 [24] of 1100 nM. The GI50 [25] was 1700 nM, the GI50 [26] was 1710 nM and the GI50 [27] was 1350 nM. For the same compound, the GI50 [28] was 1840 nM, the GI50 [29] was 1780 nM and the GI50 [30] was 2450 nM. For the same compound, the GI50 [31] was 2260 nM, the GI50 [32] was 3230 nM and the GI50 [33] was 1270 nM. For the same compound, the GI50 [34] was 1040 nM, the GI50 [35] was 1790 nM and the GI50 [36] was 3130 nM. For the same compound, the GI50 [37] was 690 nM, the GI50 [38] was 490 nM and the GI50 [39] was 1470 nM. The GI50 [40] was 3400 nM and the GI50 [41] was 660 nM.
